Structures can show the parent of a compound that is named as a salt.

The target of series [1] is T1, granuphilin C2A domain (Homo sapiens, UniProt Q96C24).
T1 sequence (Q96C24 352-488): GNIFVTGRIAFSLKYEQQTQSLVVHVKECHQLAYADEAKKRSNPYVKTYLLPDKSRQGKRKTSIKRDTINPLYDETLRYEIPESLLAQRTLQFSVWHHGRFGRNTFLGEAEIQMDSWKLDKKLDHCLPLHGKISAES
Nature of the series: Membrane dissociation kinetics on rapid addition of high IP6. The series is classed as binding. As to conditions: 8 mM IP6 rapidly added; biexponential.

Series [2] addresses T1, granuphilin C2A domain. Kind of series: Qualitative reversal of protein-to-membrane FRET by IP6. The conditions noted are these: 8 mM IP6, all lipid compositions tested. The series is classed as binding. Summed up:
(§1)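 Emission spectra recorded at 25 °C (excitation 284 nm) of vesicles bearing dansyl-PE acceptor (125 μM total accessible lipid) in KCl/NaCl/MgCl2/HEPES pH 7.4 buffer with 100 μM EDTA or 1 mM CaCl2. […] Each addition followed by 40 s stirred equilibration. Dansyl emission near 510 nm read; spectra dilution-corrected.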

The target of series [3] is T1, granuphilin C2A domain. Nature of the series: FRET competition binding assay: IP6 titrated into vesicle-bound C2A. As to conditions: 125 μM accessible lipid, 1 μM C2A.
Series [4] concerns the target T2, granuphilin C2B domain (Homo sapiens, UniProt Q96C24). Nature of the series: FRET competition binding assay: IP6 titrated into vesicle-bound C2B. Summed up: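 Human C2B domain (Glu487–Leu671, E. coli-expressed, freed from GST by thrombin) at 1 μM, premixed with liposomes (125 μM total accessible lipid) in 140 mM KCl, […], 0.5 mM MgCl2, 25 mM HEPES pH 7.4 with 100 μM EDTA, 25 °C. IP6 titrated; acceptor emission at 520 nm (excitation 284 nm, 10-s average), dilution-corrected, lipid-only blank subtracted.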

Series [5] deals with T1, granuphilin C2A domain. Nature of the series: Intrinsic Trp fluorescence titration of IP6 or IP3 into free C2A domain. Type of series: binding.
Series [6] addresses T2, granuphilin C2B domain. Nature of the series: Qualitative reversal of protein-to-membrane FRET by IP6. The series is classed as binding. The conditions noted are these: 8 mM IP6, all lipid compositions tested. A digest of the protocol:
as §1

Series [7] is described as follows: Stopped-flow FRET association and dissociation kinetics. The series is classed as binding. The conditions noted are these: 0.3 μM protein, 75 μM total accessible lipid. Summed up: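 Stopped-flow measurements at 25 °C in assay buffer with 100 μM EDTA; excitation 284 nm, dansyl emission through a 475-nm longpass filter, first 1 ms discarded. For association, 0.3 μM domain was mixed with liposomes (75 μM total accessible lipid, after mixing), and a single-exponential fit gave kobs. For dissociation, pre-bound complexes were mixed with equal volume of 4-fold excess unlabeled vesicles, and an exponential decay fit gave koff. kon was derived from kobs and koff; ≥3 replicates.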

Series [8] can be described thus: Qualitative protein-to-membrane FRET. The series is classed as binding. The conditions noted are these: 1 μM domain, 125 μM total accessible lipid. Summed up: as §1
Series [9] can be described thus: Stopped-flow FRET association and dissociation kinetics. The conditions noted are these: 0.3 μM protein, 75 μM total accessible lipid. Type of series: binding. Summed up:
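Association run by stopped-flow at 25 °C in assay buffer with 100 μM EDTA: 0.3 μM domain rapidly mixed with liposomes (75 μM total accessible lipid, after mixing). Excitation 284 nm, dansyl emission through a 475-nm longpass filter, data within 1 ms dead time discarded. Single-exponential fit gives kobs; traces averaged over 9–12 mixing events, ≥3 replicates.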
This is another data set of the same source.

A short description of series [10]: Qualitative protein-to-membrane FRET. Type of series: binding. The conditions noted are these: 1 μM domain, 125 μM total accessible lipid. Summed up: as §1
The source holds these as a separate data set.

Series [11] can be described thus: Qualitative protein-to-membrane FRET. The conditions noted are these: 1 μM domain, 125 μM total accessible lipid. Type of series: binding. Summed up:
as §1
The source holds these as a separate data set.

A short description of series [12]: Qualitative protein-to-membrane FRET. The series is classed as binding. As to conditions: PS and PI replaced with PG; 1 μM domain. Summed up: as §1

What is called IC50 is the point on the concentration scale where inhibition reaches its midpoint. Lower therefore signals greater potency. A word on the Ki: it is a dissociation constant, usually derived from enzyme kinetics or from competition with a known ligand. Lower therefore signals a stronger hold on the target. Turning to `O=P(O)(O)O[C@H]1[C@H](OP(=O)(O)O)[C@@H](OP(=O)(O)O)[C@H](OP(=O)(O)O)[C@@H](OP(=O)(O)O)[C@H]1OP(=O)(O)O` [IP6, D-myo-inositol 1,2,3,4,5,6,-hexakisphosphate dodecasodium salt], the “fold faster dissociation kinetics than by approach to equilibrium method” value at granuphilin C2A domain [1] is reported as ~ 100 fold. Further, the “reversal of protein-to-membrane FRET (dansyl emission at 512 nm)” value on granuphilin C2A domain [2] and at granuphilin C2B domain [6] was “completely reversed” each time. Moreover, the IC50 on granuphilin C2A domain [3] (PC/PG/dPE vesicles) worked out at 11 ± 1 µM; on granuphilin C2A domain [3] (PC/PI/dPE vesicles) it was 5 ± 1 µM; on granuphilin C2A domain [3] (PC/PS/dPE vesicles) it was 10 ± 1 µM; on granuphilin C2A domain [3] (PM(+)PIP2 vesicles, 100 μM EDTA) it was 1600 ± 200 µM; on granuphilin C2A domain [3] (PM(+)PIP3 vesicles) it was 1100 ± 100 µM; on granuphilin C2A domain [3] (PM(−)PIPx vesicles) it was 37 ± 6 µM. On granuphilin C2B domain [4], the IC50 was found to be 21 ± 3 µM. The values for the inhibition constant (Ki) at granuphilin C2B domain [4] and at granuphilin C2A domain [5] were 1.9 ± 0.5 µM and 1.8 ± 0.1 µM, respectively.
For the molecule `O=P(O)(O)O[C@@H]1[C@H](O)[C@H](O)[C@@H](OP(=O)(O)O)[C@H](OP(=O)(O)O)[C@H]1O` [IP3, D-myo-inositol-1,4,5-triphosphate tripotassium salt], at granuphilin C2A domain [5], the Ki amounted to 80 ± 30 µM and the “fold less tight binding of IP3 than IP6 to C2A” value is on record as ~ 40 fold.

B1: C2A: human granuphilin C2A domain (Gly352 – Ser488) with C-terminal His6 tag, expressed in E. coli (protein, UniProt Q96C24 352-488, looked up, fragment)
chain: GNIFVTGRIAFSLKYEQQTQSLVVHVKECHQLAYADEAKKRSNPYVKTYLLPDKSRQGKRKTSIKRDTINPLYDETLRYEIPESLLAQRTLQFSVWHHGRFGRNTFLGEAEIQMDSWKLDKKLDHCLPLHGKISAES
modifications: C2A domain C-terminal His6 tag
Consider B1, for which the kobs for association turned out to be 150 ± 20 s⁻¹ in series [7] and 190 ± 30 s⁻¹ in series [9]. The “protein-to-membrane FRET (dPE emission) on protein addition” value in [8] is recorded as “increase in dPE emission”; in [10] it was “increase in dPE emission”; in [11] it was “FRET was observed”; in series [12] it was “Binding was restored”.

Source of the values: publication PMC4085138 (Chemistry and physics of lipids, 2013).
